Eight compounds from ChEMBL document CHEMBL2385050 (J Med Chem, 2013) can be followed below.

For data set [1], the system named is Mus musculus. Kind of data set: Tmax in NOD/SCID mouse at 100 mg/kg, po by LC-MS-MS analysis. The following applies: in vivo. Type of data set: ADME, organism-based. Also noted: dose 100 mg/kg, route oral. In short, it runs like this:
(§1)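 Mixed E,Z material (E:Z 45:55 by LC-MS-MS), 100 mg/kg single oral gavage, 10-week-old female NOD/SCID mice. Each mouse bled once by tail vein (n = 3 per time point), sampling up to 24 h. Plasma E and Z isomers quantified by LC-MS-MS. Parameters are from mean plasma concentrations (n = 3).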

The nature of data set [2]: Apparent oral clearance in NOD/SCID mouse at 100 mg/kg, po by LC-MS-MS analysis. Particulars: in vivo. Details: dose 100 mg/kg, route oral. Type of data set: ADME, organism-based. In short, it runs like this:
as §1

In data set [3] the test system is Mus musculus. The data set can be described thus: Cmax in NOD/SCID mouse at 100 mg/kg, po by LC-MS-MS analysis. Type of data set: ADME, organism-based. Details: dose 100 mg/kg, route oral. The following applies: in vivo. In a few lines: as §1
Data set [4] can be described thus: Apparent volume of distribution during terminal phase in NOD/SCID mouse at 100 mg/kg, po by LC-MS-MS analysis. Particulars: in vivo, read-out: Vz/F. Type of data set: ADME, organism-based. Also noted: dose 100 mg/kg, route oral. In short, it runs like this: as §1
The subject of data set [5] is Mus musculus. Kind of data set: Clast in NOD/SCID mouse at 100 mg/kg, po by LC-MS-MS analysis. The following applies: in vivo. Type of data set: ADME, organism-based. Details: dose 100 mg/kg, route oral. In a few lines:
as §1

Data set [6] in a line: (§2) AUClast in NOD/SCID mouse at 100 mg/kg, po by LC-MS-MS analysis. Also noted: time 0 - last, dose 100 mg/kg, route oral. Type of data set: ADME, organism-based, Plasma. Particulars: NOD/SCID, plasma. In a few lines:
as §1

The target in a further data set is T1, Estrogen receptor (Homo sapiens, UniProt P03372).
T1 sequence (P03372 whole entry): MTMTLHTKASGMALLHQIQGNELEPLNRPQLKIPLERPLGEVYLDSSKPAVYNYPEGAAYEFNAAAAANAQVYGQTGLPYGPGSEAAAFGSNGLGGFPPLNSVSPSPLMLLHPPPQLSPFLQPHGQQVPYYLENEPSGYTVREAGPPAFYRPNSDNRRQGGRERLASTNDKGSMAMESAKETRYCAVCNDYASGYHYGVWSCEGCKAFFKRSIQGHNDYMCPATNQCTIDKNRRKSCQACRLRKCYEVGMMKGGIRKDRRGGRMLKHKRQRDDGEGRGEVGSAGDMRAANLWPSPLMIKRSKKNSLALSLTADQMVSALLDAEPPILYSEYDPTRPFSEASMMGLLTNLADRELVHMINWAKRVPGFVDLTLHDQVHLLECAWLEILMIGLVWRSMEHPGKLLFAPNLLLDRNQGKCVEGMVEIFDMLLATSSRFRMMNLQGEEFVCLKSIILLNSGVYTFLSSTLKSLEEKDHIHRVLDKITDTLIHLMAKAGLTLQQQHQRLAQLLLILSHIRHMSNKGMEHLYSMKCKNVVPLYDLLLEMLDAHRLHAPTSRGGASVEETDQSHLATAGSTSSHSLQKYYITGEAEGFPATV
Kind of data set: Displacement of fluorescent ES2 from human recombinant ERalpha after 2 hrs by fluorimetric analysis.

The test system of data set [7] is Mus musculus. Kind of data set: Half life in NOD/SCID mouse at 100 mg/kg, po by LC-MS-MS analysis. Type of data set: ADME, organism-based. Details: dose 100 mg/kg, route oral. The following applies: in vivo. In a few lines: as §1
The test system of data set [8] is Mus musculus. Described as §2. Type of data set: ADME, organism-based, Plasma. Also noted: time 0 - last, dose 100 mg/kg, route oral. The following applies: in vivo. In a few lines: as §1
In data set [9] the target is T2, Estrogen receptor (Homo sapiens) (UniProt P03372).
T2 sequence (whole entry): T1 sequence (P03372 whole entry)
The data set can be described thus: Displacement of fluorescent ES2 from human recombinant ERalpha at 100 uM after 2 hrs by fluorimetric analysis relative to control. In short, it runs like this: (§3)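 Fluorescence polarization competition with fluorescent estrogen ligand ES2 (9 nM) and recombinant human ER-α (30 nM) or ER-β (20 nM). Buffer: 100 mM potassium phosphate, 100 μg/mL BGG, 0.02% NaN3. Samples in methanol or methanol/dichloromethane; 2 h incubation protected from light. Read at Ex/Em 485/530 nm. Result is % polarization remaining vs vehicle control; mean of at least three experiments.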

Data set [10] has as its target Estrogen receptor beta (Homo sapiens) (UniProt Q92731). Kind of data set: Displacement of fluorescent ES2 from human recombinant ERbeta at 100 uM after 2 hrs by fluorimetric analysis relative to control. In a few lines: as §3
In data set [11] the target is T3, Aromatase (Homo sapiens, UniProt P11511).
T3 sequence (P11511 whole entry): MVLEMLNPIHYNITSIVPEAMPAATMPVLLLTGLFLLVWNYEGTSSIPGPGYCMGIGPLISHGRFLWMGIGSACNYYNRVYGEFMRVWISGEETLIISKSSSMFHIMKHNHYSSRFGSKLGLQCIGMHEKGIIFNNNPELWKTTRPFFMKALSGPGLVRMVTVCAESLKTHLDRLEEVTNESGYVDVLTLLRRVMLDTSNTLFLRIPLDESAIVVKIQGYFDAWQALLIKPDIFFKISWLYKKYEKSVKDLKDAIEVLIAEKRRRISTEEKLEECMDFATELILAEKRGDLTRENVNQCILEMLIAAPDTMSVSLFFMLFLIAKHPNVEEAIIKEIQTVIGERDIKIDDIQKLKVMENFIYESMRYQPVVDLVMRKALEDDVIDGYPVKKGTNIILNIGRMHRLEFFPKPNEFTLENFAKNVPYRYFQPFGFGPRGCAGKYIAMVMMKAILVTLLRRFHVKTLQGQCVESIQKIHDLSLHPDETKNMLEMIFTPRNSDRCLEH
The data set can be described thus: Inhibition of human recombinant microsomal aromatase-mediated 7-methoxy-4-trifluoromethylcoumarin conversion to 7-hydroxytrifluoromethylcoumarin at 50 uM preincubated for 10 mins measured after 30 mins by fluorescence assay relative to control. The following applies: probe 7-methoxy-4-trifluoromethylcoumarin. In short, it runs like this: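 Recombinant human CYP19 microsomal incubation, linear-range conditions. Samples in methanol or methanol/dichloromethane, prewarmed 10 min at 37 °C with NADPH-regenerating cofactor mix. Enzyme and MFC substrate added in 0.1 M potassium phosphate pH 7.4; 30 min reaction; stopped with Tris base in acetonitrile. HFC read at Ex/Em 409/530 nm against a standard curve. Result is % activity remaining vs vehicle; mean of at least three experiments.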

Data set [12] concerns the target T3, Aromatase. Kind of data set: Inhibition of human recombinant placental aromatase. In short, it runs like this:
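Recombinant human aromatase (CYP19) in microsomal incubations with fluorogenic substrate MFC, read as conversion to HFC. Compounds in methanol or methanol/dichloromethane, prewarmed 10 min at 37 °C with NADPH-regenerating mix, then enzyme/substrate in 0.1 M potassium phosphate pH 7.4 added. Activity given as % of vehicle control.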

Data set [13] has as its target T3, Aromatase. Kind of data set: Inhibition of human recombinant microsomal aromatase-mediated 7-methoxy-4-trifluoromethylcoumarin conversion to 7-hydroxytrifluoromethylcoumarin preincubated for 10 mins measured after 30 mins by fluorescence assay. In short, it runs like this:
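Recombinant human CYP19 with MFC substrate in 0.1 M potassium phosphate pH 7.4; samples in methanol or methanol/dichloromethane, prewarmed 10 min at 37 °C with NADPH-generating cofactor mix (NADP+, MgCl2, glucose-6-phosphate, G6PDH), then 30 min reaction, stopped with 0.1 M Tris base in acetonitrile.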

Chain of Estrogen receptor beta (Homo sapiens) (Q92731 whole entry): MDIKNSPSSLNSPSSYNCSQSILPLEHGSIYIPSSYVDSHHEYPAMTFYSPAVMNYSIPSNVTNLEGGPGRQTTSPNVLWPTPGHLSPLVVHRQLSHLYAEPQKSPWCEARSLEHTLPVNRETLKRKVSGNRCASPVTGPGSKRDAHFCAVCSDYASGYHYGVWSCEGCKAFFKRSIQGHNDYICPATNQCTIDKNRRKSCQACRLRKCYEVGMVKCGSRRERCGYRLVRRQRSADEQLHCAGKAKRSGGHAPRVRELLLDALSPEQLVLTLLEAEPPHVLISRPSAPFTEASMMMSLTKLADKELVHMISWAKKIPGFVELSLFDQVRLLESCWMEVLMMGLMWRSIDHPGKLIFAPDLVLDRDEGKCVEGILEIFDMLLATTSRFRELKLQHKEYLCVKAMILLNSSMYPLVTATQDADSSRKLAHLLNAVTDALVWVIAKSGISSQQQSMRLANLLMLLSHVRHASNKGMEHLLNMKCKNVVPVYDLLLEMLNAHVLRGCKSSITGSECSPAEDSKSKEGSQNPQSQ

With `CC/C(=C(\c1ccc(O)cc1)c1ccc(OCCN)cc1)c1ccccc1`, in the data set with Mus musculus [1], the Tmax was determined as 1 h. The CL/F in data set [2] was 0.267 mL/min. This compound registered a Cmax in the data set with Mus musculus [3] of 2100 ng/mL. Also, the Vd/F in data set [4] was 0.5 L. This compound also gave a Clast with Mus musculus [5] of 900 ng/mL. Besides, the AUC(0-t) in [6] was found to be 35100 ng·h/mL. Also, the EC50 at Estrogen receptor amounted to 0.017 µM. This compound also showed a t1/2 in the data set on Mus musculus [7] of 22.7 h.

`CC/C(=C(/c1ccc(O)cc1)c1ccc(OCCN)cc1)c1ccccc1`: in the data set on Mus musculus [1], the Tmax was found to be 2 h. In addition, the CL/F in data set [2] was 1.52 mL/min. For the same compound, the Cmax in the data set on Mus musculus [3] is 700 ng/mL. The Vd/F in [4] came to 2.8 L. In the data set on Mus musculus [5], this compound registered a Clast of 100 ng/mL. The same compound gave an AUClast in the data set with Mus musculus [8] of 5800 ng·h/mL. Besides, the EC50 on Estrogen receptor was found to be 0.0587 µM. Also, the t1/2 with Mus musculus [7] is 21.4 h.

As to `CC/C(=C(/c1ccc(O)cc1)c1ccc(OC(=O)C(C)(C)C)cc1)c1ccccc1`, the Activity in data set [9] and in data set [10] was 68% throughout. For the same compound, the inhibition at 0.5 h, 50 µM on Aromatase [11] stood at 8%.

Turning to `CC/C(=C(\c1ccc(O)cc1)c1ccc(OCCNC)cc1)c1ccccc1` (mixture of isomers) [ENDOXIFEN], the IC50 at Aromatase [12] is 6 µM.

For the compound `CC/C(=C(/c1ccc(OCC(N)=O)cc1)c1ccc(OC(=O)C(C)(C)C)cc1)c1ccccc1`, the figures for the Activity in data set [9] and in [10] were 56% and 45%, respectively. The inhibition at 0.5 h, 50 µM on Aromatase [11] came out at 0%.

`CCC(=C(c1ccc(O)cc1)c1ccc(OCCN(C)C)cc1)c1ccccc1`: the IC50 on Aromatase [12] came out at 530 µM.

On to `CCC(=C(c1ccc(O)cc1)c1ccc(O)cc1)c1ccccc1`, for which, in data set [9], the Activity is 80%.

Take `CC/C(=C(\c1ccc(O)cc1)c1ccc(OCC(N)=O)cc1)c1ccccc1`: the Activity was determined as 57% in data set [9] and 71% in data set [10]. At Aromatase [13], the IC50 stood at 9.26 µM.

The Tmax is the time at which the peak concentration occurs. Usually CL/F stands for clearance divided by bioavailability, as obtained after extravascular dosing. What is called Cmax is the peak of the concentration-time curve. Usually AUC(0-t) stands for the area under the concentration-time curve up to a stated or last time point. Low readings indicate less exposure, high ones more exposure. Broadly, the EC50 is the concentration at which the effect is half-maximal. The term inhibition denotes how much of the control response was suppressed. In general, IC50 refers to the point on the concentration scale where inhibition reaches its midpoint.
